This passage reports ILS, ID50 and IC50 results from ChEMBL document CHEMBL1122091, “Synthesis of pyridazine analogues of the naturally occurring nucleosides cytidine, uridine, deoxycytidine, and deoxyuridine” (1982).

Experiment [1] concerns L1210. In words: In vivo percent increase in life span (%ILS) of mice bearing L1210 leukemia at a dose of 400 mg/kg. The experiment is classed as functional, Mus musculus. Particulars: for ILS at 400 mg/kg: Mus musculus, L1210, dose 400 mg/kg. The method in brief:
(§1)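 Run by the NCI Division of Cancer Treatment, which supplied the data, using standard National Cancer Institute protocols for mouse L1210 leukemia.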

Experiment [2] concerns L1210. Put plainly: In vitro inhibitory activity against growth of L1210 mouse leukemia cells at 10E-4 M concentration; IA means Inactive. The experiment is classed as functional, cell-based. The method, boiled down:
(§2)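 L1210 mouse leukemia cells grown in static suspension culture in Fischer's medium for leukemic cells of mice; growth rate over a 3-day period measured with test compound present continuously.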

For experiment [3], the system named is L1210. Put plainly: In vitro inhibitory activity against growth of L1210 mouse leukemia cells at 10E-4 M concentration. The experiment is classed as functional. To be noted: read-out: ID50 (the source's name). The method in brief:
as §2

The test system of experiment [4] is L1210. In words: In vivo percent increase in life span (%ILS) of mice bearing L1210 leukemia at a dose of 200 mg/kg. To be noted: Mus musculus. The experiment is classed as functional. The method in brief: as §1

Active and inactive are the calls of the source. The rule behind the calls is not given here. A value given as a limit tells only on which side of the number the result lay.

By ILS is commonly meant the gain in survival time of treated over control animals, in per cent. A high value points to a large benefit in survival.

On to `COc1cnn([C@H]2C[C@H](O)[C@@H](CO)O2)c(=O)c1Cl`, for which, in the experiment on L1210 [1], the ILS at 400 mg/kg was under 25%. Moreover, in the experiment on L1210 [2], the ID50 result was “inactive”.

Take `O=c1c(SCc2ccccc2)c(SCc2ccccc2)cnn1C1O[C@H](CO)[C@@H](O)[C@H]1O` (stereo partly drawn): the ILS at 400 mg/kg with L1210 [1] is under 25%. For the same molecule, the ID50 entry with L1210 [2] was “inactive”.

In the case of `CC(=O)OC[C@H]1O[C@@H](n2ncc(N)cc2=O)[C@H](OC(C)=O)[C@@H]1OC(C)=O`, the ILS at 400 mg/kg with L1210 [1] is under 25%. Also, the ID50 result in the experiment with L1210 [2] is “inactive”.

Take `CN(C)c1cnn(C2O[C@H](CO)[C@@H](O)[C@H]2O)c(=O)c1Cl` (stereo partly drawn): in the experiment with L1210 [1], the ILS at 400 mg/kg was under 25%. Besides, the ID50 entry with L1210 [2] was “inactive”.

On to `COc1cnn([C@H]2C[C@H](O)[C@@H](CO)O2)c(=O)c1`, for which the ILS at 400 mg/kg in the experiment on L1210 [1] is under 25%. Moreover, the ID50 result in the experiment with L1210 [2] is “inactive”.

`CNc1cnn(C2O[C@H](CO)[C@@H](O)[C@H]2O)c(=O)c1Cl` (stereo partly drawn) displayed an ILS at 400 mg/kg with L1210 [1] of under 25%. Further, in the experiment with L1210 [2], the ID50 entry was “inactive”.

In the case of `Oc1nncc(Cl)c1Cl`, the ILS at 400 mg/kg in the experiment on L1210 [1] was over 25%. In addition, the ID50 result in the experiment with L1210 [2] is “inactive”.

Take `CN(C)c1cnn(C2O[C@H](CO)[C@@H](O)[C@H]2O)c(=O)c1N(C)C` (stereo partly drawn): the increase in lifespan (ILS) at 400 mg/kg in the experiment with L1210 [1] is under 25%. Moreover, the ID50 entry in the experiment with L1210 [2] is “inactive”.

`CN(C)c1cnn(C2O[C@H](CO)[C@@H](O)[C@H]2O)c(=O)c1` (stereo partly drawn) displayed an ILS at 400 mg/kg in the experiment with L1210 [1] of under 25%. Further, in the experiment on L1210 [2], the ID50 result is “inactive”.

For the molecule `O=C1C=NN(C2O[C@H](CO)[C@@H](O)[C@H]2O)C(=O)C1` (stereo partly drawn), in the experiment with L1210 [1], the ILS at 400 mg/kg is under 25%. The ID50 result in the experiment with L1210 [2] was “inactive”.

In the experiment with L1210 [1], `O=C(OC[C@H]1O[C@@H](n2ncc(Cl)c(Cl)c2=O)[C@H](OC(=O)c2ccccc2)[C@@H]1OC(=O)c1ccccc1)c1ccccc1` gave an ILS at 400 mg/kg of under 25%. In addition, the ID50 entry in the experiment with L1210 [2] was “inactive”.

Turning to `CC(=O)OC[C@H]1O[C@@H](N2N=CC(=O)CC2=O)[C@H](OC(C)=O)[C@@H]1OC(C)=O`, in the experiment on L1210 [1], the ILS at 400 mg/kg is under 25%. In addition, in the experiment on L1210 [2], the ID50 entry is “inactive”.

On to `C[Si](C)(C)Oc1nncc(Cl)c1Cl`, for which, in the experiment with L1210 [1], the ILS at 400 mg/kg was under 25%. Also, in the experiment on L1210 [2], the ID50 entry is “inactive”.

In the experiment on L1210 [1], `Nc1cnn([C@H]2C[C@H](O)[C@@H](CO)O2)c(=O)c1` had an ILS at 400 mg/kg of under 25%. Also, the ID50 entry in the experiment with L1210 [2] is “inactive”.

As for `Nc1cnn(C2O[C@H](CO)[C@@H](O)[C@H]2O)c(=O)c1` (stereo partly drawn), in the experiment on L1210 [1], the ILS at 400 mg/kg is under 25%. Besides, in the experiment on L1210 [2], the ID50 result was “inactive”.

`CC1(C)O[C@@H]2[C@H](O1)[C@@H](CO)O[C@H]2n1ncc(N)c(Cl)c1=O` showed an ILS at 400 mg/kg with L1210 [1] of under 25%. Further, the ID50 result in the experiment with L1210 [2] was “inactive”.

`CSc1cnn(C2O[C@H](CO)[C@@H](O)[C@H]2O)c(=O)c1SC` (stereo partly drawn) had an ILS at 400 mg/kg in the experiment on L1210 [1] of under 25%. For the same molecule, in the experiment on L1210 [2], the ID50 entry was “inactive”.

As for `Nc1cnn(C2O[C@H](CO)[C@@H](O)[C@H]2O)c(=O)c1Cl` (stereo partly drawn), in the experiment on L1210 [1], the ILS at 400 mg/kg was under 25%. The ID50 entry in the experiment with L1210 [2] is “inactive”.

As for `O=c1cnn([C@@H]2O[C@H](CO)[C@@H](O)[C@H]2O)c(=O)[nH]1` [6-AZAURIDINE], in the experiment with L1210 [1], the ILS at 400 mg/kg is under 25%. Also, the ID50 entry with L1210 [2] is “inactive”.

The molecule `O=C1C=NN([C@H]2C[C@H](O)[C@@H](CO)O2)C(=O)C1` had an ILS at 400 mg/kg with L1210 [1] of under 25%. Also, the ID50 entry with L1210 [2] is “inactive”.

With `O=c1cc(O)cnn1[C@@H]1O[C@H](CO)[C@@H](O)[C@H]1O` (stereo in doubt; 17), the ILS in the experiment with L1210 [1] (dose 400 mg/kg) is on record as over 25%.

In the experiment with L1210 [1], `O=c1cccnn1C1O[C@H](CO)[C@@H](O)[C@H]1O` (stereo partly drawn) yielded an ILS at 400 mg/kg of under 25%. In addition, in the experiment with L1210 [2], the ID50 entry was “inactive”.

In the experiment with L1210 [1], `O=c1cc(O)cnn1[C@@H]1O[C@H](CO)[C@@H](O)[C@H]1O` (stereo in doubt; 15) yielded an ILS at 400 mg/kg of 32%. For the same molecule, in the experiment on L1210 [3], the IC50 amounted to 70 µM. Further, the ILS at 200 mg/kg in the experiment with L1210 [4] was 32%.

As to `CNc1cnn(C2O[C@H](CO)[C@@H](O)[C@H]2O)c(=O)c1` (stereo partly drawn), in the experiment with L1210 [1], the ILS at 400 mg/kg was under 25%. Moreover, the ID50 entry in the experiment with L1210 [2] is “inactive”.

As for `O=C(OC[C@H]1O[C@@H](n2ncccc2=O)[C@H](OC(=O)c2ccccc2)[C@@H]1OC(=O)c1ccccc1)c1ccccc1`, the ILS at 400 mg/kg with L1210 [1] is under 25%. Moreover, the ID50 entry in the experiment with L1210 [2] is “inactive”.

`COc1cnn(C2O[C@H](CO)[C@@H](O)[C@H]2O)c(=O)c1Cl` (stereo partly drawn) had an increase in life span (ILS) at 400 mg/kg in the experiment with L1210 [1] of under 25%. For the same molecule, the ID50 result in the experiment on L1210 [2] was “inactive”.

Consider `O=c1ccn([C@@H]2O[C@H](CO)[C@@H](O)[C@H]2O)c(=O)[nH]1` [URIDINE], for which the ILS at 400 mg/kg in the experiment with L1210 [1] is under 25%. Also, the ID50 entry with L1210 [2] is “inactive”.

For the molecule `Nc1cnn([C@H]2C[C@H](O)[C@@H](CO)O2)c(=O)c1Cl`, in the experiment on L1210 [1], the ILS at 400 mg/kg was under 25%. Also, the ID50 entry in the experiment with L1210 [2] was “inactive”.

As to `COc1cnn(C2O[C@H](CO)[C@@H](O)[C@H]2O)c(=O)c1` (stereo partly drawn), the ILS at 400 mg/kg with L1210 [1] is under 25%. For the same molecule, in the experiment on L1210 [2], the ID50 entry is “inactive”.
